The target in test [1] is T1, Adenosine receptor A2a (Homo sapiens, UniProt P29274). In words: Displacement of [3H]ZM-241,385 from human N-terminal FLAG-tagged adenosine A2A receptor expressed in HEK293 cell membrane assessed as radioligand binding at 10 uM by microbeta scintillation counting method relative to control. The class given is cell membranes. Put shortly: (§1)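 Membranes from HEK293 cells stably expressing hA2AAR-WT (15 µg protein) or transiently expressing W246A mutant (4 µg; harvested 48 h post-transfection), ADA-treated. Incubated 2 h at 25 °C in 50 mM Tris-HCl pH 7.4 with 2.5 nM [3H]ZM-241,385 ± 10 µM test compound; filtration, scintillation counting. 100% = no compound; 0% = nonspecific (100 µM NECA for WT, 10 µM ZM-241,385 for mutant). Means of ≥3 independent assays in duplicate.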

For test [2], the system named is Adenosine A2 receptor (Homo sapiens), P29275+P29274 [W246A]. Briefly: Displacement of [3H]ZM-241,385 from human N-terminal FLAG-tagged adenosine A2A receptor W246A 6.48 mutant expressed in HEK293 cell membrane assessed as radioligand binding at 10 uM by microbeta scintillation counting method relative to control. The test is classed as cell membranes. In short, it runs like this: as §1

In test [3] the target is T1, Adenosine receptor A2a. In words: Displacement of [3H]ZM-241,385 from human N-terminal FLAG-tagged adenosine A2A receptor expressed in HEK293 cell membrane assessed as radioligand residence time at 100 uM by microbeta scintillation counting method. The class given is cell membranes. Put shortly:
(§2)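 Dissociation assay on HEK293 membranes (WT stable, 15 µg; W246A transient, 4 µg). Preequilibration with 2.5 nM [3H]ZM-241,385 for 1 h at 4 °C. Dissociation started with 100 µM NECA ± 100 µM compound (WT, times over 180 min) or 10 µM ZM-241,385 ± 10 µM compound (mutant, over 30 min). Filtration, scintillation counting. One-phase dissociation fit gave residence time versus control. ≥3 assays in duplicate.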

The target of test [4] is T1, Adenosine receptor A2a. In words: Displacement of [3H]ZM-241,385 from human N-terminal FLAG-tagged adenosine A2A receptor expressed in HEK293 cell membrane by microbeta scintillation counting method. The test is classed as cell membranes. Put shortly:
(§3)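 Competition binding to ADA-treated HEK293 membranes, WT receptor stably expressed (15 µg protein) or W246A mutant transiently expressed (4 µg). 2.5 nM [3H]ZM-241,385 with increasing compound concentrations, 2 h at 25 °C in 50 mM Tris-HCl pH 7.4. Filtration and scintillation counting. IC50 from a one-site fit. Nonspecific binding: 100 µM NECA (WT) or 10 µM ZM-241,385 (mutant). ≥3 independent assays in duplicate. Fold change = WT IC50 / mutant IC50.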

Test [5] relates to Adenosine A2 receptor (Homo sapiens), P29275+P29274 [W246A]. Briefly: Displacement of [3H]ZM-241,385 from human N-terminal FLAG-tagged adenosine A2A receptor W246A 6.48 mutant expressed in HEK293 cell membrane assessed as decrease in radioligand residence time at 10 uM by microbeta scintillation counting method relative to control. The test is classed as cell membranes. In short, it runs like this:
as §2

The target in test [6] is T1, Adenosine receptor A2a. Briefly: Displacement of [3H]ZM-241,385 from human N-terminal FLAG-tagged adenosine A2A receptor expressed in HEK293 cell membrane assessed as decrease in radioligand residence time at 100 uM by microbeta scintillation counting method relative to control. The class given is cell membranes. Put shortly: as §2
Test [7] deals with Adenosine A2 receptor (Homo sapiens), P29275+P29274 [W246A]. In words: Displacement of [3H]ZM-241,385 from human N-terminal FLAG-tagged adenosine A2A receptor W246A 6.48 mutant expressed in HEK293 cell membrane assessed as radioligand residence time at 10 uM by microbeta scintillation counting method. The class given is cell membranes. Put shortly:
as §2

Another test deals with Adenosine A2 receptor (Homo sapiens, UniProt P29275+P29274, W246A). Briefly: Displacement of [3H]ZM-241,385 from human N-terminal FLAG-tagged adenosine A2A receptor W246A 6.48 mutant expressed in HEK293 cell membrane by microbeta scintillation counting method. The test is classed as cell membranes. Put shortly:
as §3

The next test deals with HEK293. In words: Ratio of IC50 for human N-terminal FLAG-tagged adenosine A2A receptor expressed in HEK293 cell membrane to IC50 for human N-terminal FLAG-tagged adenosine A2A receptor W246A 6.48 mutant expressed in HEK293 cell membrane. The class given is cell-based. Put shortly:
as §3

Experimental findings from ChEMBL document CHEMBL3817744, “5'-Substituted Amiloride Derivatives as Allosteric Modulators Binding in the Sodium Ion Pocket of the Adenosine A2A Receptor” (J Med Chem, 2016) are described below.

T1 sequence (P29274 whole entry): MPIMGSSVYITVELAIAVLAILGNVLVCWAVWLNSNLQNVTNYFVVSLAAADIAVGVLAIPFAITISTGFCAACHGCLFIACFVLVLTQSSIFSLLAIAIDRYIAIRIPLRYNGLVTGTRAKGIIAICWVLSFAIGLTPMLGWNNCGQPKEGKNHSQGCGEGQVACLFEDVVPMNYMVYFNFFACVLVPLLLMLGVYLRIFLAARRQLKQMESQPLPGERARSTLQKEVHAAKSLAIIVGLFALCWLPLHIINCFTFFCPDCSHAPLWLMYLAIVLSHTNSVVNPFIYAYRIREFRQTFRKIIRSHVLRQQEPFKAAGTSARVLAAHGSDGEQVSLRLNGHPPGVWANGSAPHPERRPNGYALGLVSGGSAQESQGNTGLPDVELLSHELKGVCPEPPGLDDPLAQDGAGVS

With `NC(N)=NC(=O)c1nc(Cl)c(NCCc2ccc(OC(F)(F)F)cc2)nc1N`, the Activity at Adenosine receptor A2a [1] came out at 63%; in test [2], 5.2%.

For the compound `Cc1ccc(CCNc2nc(N)c(C(=O)N=C(N)N)nc2Cl)cc1`, the values for the Activity (on Adenosine receptor A2a [1]; in test [2]) were 50% and 2.1%, respectively.

As to `N#CCCNc1nc(N)c(C(=O)NC(=N)N)nc1Cl`, the Activity turned out to be 65% on Adenosine receptor A2a [1] and 17% in test [2].

With `NC(N)=NC(=O)c1nc(Cl)c(NCCc2ccc(OCc3ccccc3)cc2)nc1N`, the Activity on Adenosine receptor A2a [1] amounted to 75%; in test [2], 4%.

Regarding `NC(N)=NC(=O)c1nc(Cl)c(NCCc2ccc([N+](=O)[O-])cc2)nc1N`, the Activity at Adenosine receptor A2a [1] came out at 68%; in [2] it was 5.8%.

Take `CCOC(=O)CCNc1nc(N)c(C(=O)NC(=N)N)nc1Cl`: the Activity came to 87% at Adenosine receptor A2a [1] and 48% in test [2].

Take `N=C(N)NC(=O)c1nc(Cl)c(NCC(=O)O)nc1N`: the Activity worked out at 88% at Adenosine receptor A2a [1] and 111% in [2].

Turning to `N=C(N)NC(=O)c1nc(Cl)c(NCCS(=O)(=O)Cc2ccccc2)nc1N`, the Activity on Adenosine receptor A2a [1] amounted to 82%; in test [2], 18%.

Regarding `N=C(N)NC(=O)c1nc(Cl)c(NCCNCc2ccccc2)nc1N`, the Activity on Adenosine receptor A2a [1] was 90%; in test [2] it was 65%.

Take `N=C(N)NC(=O)c1nc(Cl)c(NCCSCc2ccccc2)nc1N`: the figures for the Activity (at Adenosine receptor A2a [1]; in [2]) were 84% and 35%, respectively.

On to `NC(N)=NC(=O)c1nc(Cl)c(NCCc2ccc(O)cc2)nc1N`, for which the values for the Activity (on Adenosine receptor A2a [1]; in [2]) were 72% and 9.5%, respectively.

Regarding `N=C(N)NC(=O)c1nc(Cl)c(NCc2ccccc2)nc1N`, the Activity was found to be 77% on Adenosine receptor A2a [1] and 21% in [2].

Turning to `N=C(N)NC(=O)c1nc(Cl)c(NCc2ccc(F)cc2)nc1N`, the results for the Activity (at Adenosine receptor A2a [1]; in test [2]) were 96% and 48%, respectively.

For the compound `N=C(N)NC(=O)c1nc(Cl)c(N)nc1N`, the Activity at Adenosine receptor A2a [1] turned out to be 71%; in test [2], 11%.

In the case of `N=C(N)NC(=O)c1nc(Cl)c(NCc2ccncc2)nc1N`, the values for the Activity (on Adenosine receptor A2a [1]; in [2]) were 87% and 73%, respectively.

Regarding `CCCCOc1ccc(CCNc2nc(N)c(C(=O)N=C(N)N)nc2Cl)cc1`, the Activity on Adenosine receptor A2a [1] worked out at 66%; in test [2] it was 3.4%.

As to `N=C(N)NC(=O)c1nc(Cl)c(NCCc2nnn[nH]2)nc1N`, the figures for the Activity (at Adenosine receptor A2a [1]; in test [2]) were 99% and 101%, respectively.

With `COc1cccc(CCNc2nc(N)c(C(=O)N=C(N)N)nc2Cl)c1.Cl`, the TIME at Adenosine receptor A2a [3] turned out to be 0.7 h; in test [7], 0.0133 h. In addition, the IC50 worked out at 8.1 µM at Adenosine receptor A2a [4] and 0.25 µM at Adenosine A2 receptor. Moreover, the values for the Activity (at Adenosine receptor A2a [1]; in test [2]) were 41% and 5.4%, respectively. The fold change (FC) in test [5] came to 3.4; at Adenosine receptor A2a [6], 1.5. Also, the Ratio IC50 in the test with HEK293 turned out to be 32.

Regarding `Cc1ccc(S(=O)(=O)NCCNc2nc(N)c(C(=O)NC(=N)N)nc2Cl)cc1`, the Activity on Adenosine receptor A2a [1] is 85%; in [2], 32%.

Consider `NC(N)=NC(=O)c1nc(Cl)c(NCCc2ccc(Cl)c(Cl)c2)nc1N`, for which the Activity at Adenosine receptor A2a [1] is 82%; in test [2], 11%.

Turning to `CCN(CC)CCNc1nc(N)c(C(=O)NC(=N)N)nc1Cl`, the results for the Activity (at Adenosine receptor A2a [1]; in test [2]) were 85% and 53%, respectively.

Turning to `CCOc1ccc(CCNc2nc(N)c(C(=O)N=C(N)N)nc2Cl)cc1.O=C(O)C(F)(F)F`, the TIME on Adenosine receptor A2a [3] came to 0.667 h; in test [7], 0.0217 h. The IC50 at Adenosine receptor A2a [4] is 3.4 µM; on Adenosine A2 receptor it was 0.05 µM. The Activity at Adenosine receptor A2a [1] came to 27%; in test [2], 3.5%. Further, the results for the fold change (FC) (in test [5]; at Adenosine receptor A2a [6]) were 2.1 and 1.5, respectively. The Ratio IC50 in the test with HEK293 came to 76.

Consider `NC(N)=NC(=O)c1nc(Cl)c(NC2Cc3ccccc3C2)nc1N`, for which the Activity at Adenosine receptor A2a [1] came out at 68%; in [2] it was 6.6%.

Regarding `NC(N)=NC(=O)c1nc(Cl)c(NCCCc2ccccc2)nc1N`, the results for the Activity (at Adenosine receptor A2a [1]; in [2]) were 60% and 9%, respectively.

For the compound `C=CCOc1ccc(CCNc2nc(N)c(C(=O)N=C(N)N)nc2Cl)cc1`, the Activity was found to be 43% on Adenosine receptor A2a [1] and 2.2% in [2].

As to `Cl.NC(N)=NC(=O)c1nc(Cl)c(NCCc2ccc3c(c2)OCO3)nc1N`, the TIME on Adenosine receptor A2a [3] was 1.02 h; in test [7], 0.02 h. Moreover, the figures for the IC50 at Adenosine receptor A2a [4] and at Adenosine A2 receptor were 5.6 µM and 0.07 µM, respectively. Besides, the Activity on Adenosine receptor A2a [1] stood at 35%; in test [2] it was 1%. Besides, in test [5], the fold change (FC) was 2.3. For the same compound, the Ratio IC50 in the test with HEK293 was 80.

On to `NC(N)=NC(=O)c1nc(Cl)c(NCCc2ccc(Br)cc2)nc1N`, for which the Activity at Adenosine receptor A2a [1] worked out at 67%; in test [2], 4.8%.

For the compound `N=C(N)NC(=O)c1nc(Cl)c(NCCC(=O)O)nc1N`, the figures for the Activity (at Adenosine receptor A2a [1]; in [2]) were 96% and 70%, respectively.

For the compound `COc1ccc(CCNc2nc(N)c(C(=O)N=C(N)N)nc2Cl)cc1.Cl`, the TIME at Adenosine receptor A2a [3] turned out to be 0.733 h; in test [7], 0.0333 h. Further, the IC50 was determined as 4.4 µM on Adenosine receptor A2a [4] and 0.12 µM on Adenosine A2 receptor. The Activity on Adenosine receptor A2a [1] was 31%; in test [2], -0.4%. Besides, the fold change (FC) is 1.3 in test [5] and 1.5 on Adenosine receptor A2a [6]. In addition, the Ratio IC50 in the test on HEK293 amounted to 37.

In the case of `COc1ccc(CCNc2nc(N)c(C(=O)N=C(N)N)nc2Cl)cc1OC`, the Activity on Adenosine receptor A2a [1] came out at 51%; in test [2], 1.8%.

On to `N=C(N)NC(=O)c1nc(Cl)c(NCc2cccnc2)nc1N`, for which the Activity came out at 71% on Adenosine receptor A2a [1] and 46% in [2].

As for `NC(N)=NC(=O)c1nc(Cl)c(NCCc2ccc(Cl)cc2)nc1N`, the Activity at Adenosine receptor A2a [1] came to 92%; in test [2], 32%.

Take `N=C(N)NC(=O)c1nc(Cl)c(N2CCCCCC2)nc1N` [N,N-HEXAMETHYLENEAMILORIDE]: the results for the TIME (on Adenosine receptor A2a [3]; in [7]) were 0.467 h and 0.0233 h, respectively. For the same compound, the figures for the IC50 at Adenosine receptor A2a [4] and on Adenosine A2 receptor were 5.1 µM and 0.27 µM, respectively. The Activity at Adenosine receptor A2a [1] came out at 30%; in [2], 1.8%. The fold change (FC) in test [5] was found to be 1.9; at Adenosine receptor A2a [6], 2.2. Further, the Ratio IC50 with HEK293 stood at 19.

In the case of `N=C(N)NC(=O)c1nc(Cl)c(NCCc2ccccc2)nc1N`, the Activity amounted to 54% at Adenosine receptor A2a [1] and 1.1% in test [2].
